# Published values of several laboratories.
# Each line is one published result; the experiments were not run side by side.
# PIK3CA M1043I: Phosphatidylinositol 4,5-bisphosphate 3-kinase catalytic subunit alpha isoform (PIK3CA, Homo sapiens, UniProt P42336, M1043I)
# PIK3CA H1047Y: Phosphatidylinositol 4,5-bisphosphate 3-kinase catalytic subunit alpha isoform (PIK3CA, Homo sapiens, UniProt P42336, H1047Y)
# PIK3CA E542K: Phosphatidylinositol 4,5-bisphosphate 3-kinase catalytic subunit alpha isoform (PIK3CA, Homo sapiens, UniProt P42336, E542K)
# PIK3CA C420R: Phosphatidylinositol 4,5-bisphosphate 3-kinase catalytic subunit alpha isoform (PIK3CA, Homo sapiens, UniProt P42336, C420R)
# PIK3CA: Phosphatidylinositol 4,5-bisphosphate 3-kinase catalytic subunit alpha isoform (PIK3CA, Homo sapiens, UniProt P42336)
SMILES,target,read-out,method,concentration,remaining binding
CC1CCCN1c1nccc(-c2cnn3ncccc23)n1 (stereo not shown),PIK3CA M1043I,binding,,1 µM,100%
Nc1ncc2c(n1)-c1c([nH]c3ccc(C#CC4CC4)cc13)CCCC2,PIK3CA H1047Y,binding,competition with immobilised ligand,1 µM,75%
O=S(=O)(NC1CCC(c2cc(F)ccc2F)(S(=O)(=O)c2ccc(Cl)cc2)CC1)C(F)(F)F (stereo not shown),PIK3CA E542K,cell-free assay,competition with immobilised ligand,1 µM,100%
COc1ncc2cc3ccccc3nc2c1C#N,PIK3CA H1047Y,cell-free assay,competition with immobilised ligand,5 µM,86%
c1cnn2ncc(-c3ccnc(N4CCC45COC5)n3)c2c1,PIK3CA C420R,binding,,1 µM,71%
CCOCCn1cc(C(=O)Nc2ccc(-n3nc(-c4cccnc4)cc3C(F)(F)F)cn2)ccc1=O,"Phosphatidylinositol 4,5-bisphosphate 3-kinase catalytic subunit alpha isoform (PIK3CA, Homo sapiens, UniProt P42336, E545K)",cell-free assay,competition with immobilised ligand,1 µM,96%
Cc1cnn2ncc(-c3ccnc(N(C)C)n3)c2c1,PIK3CA H1047Y,binding,,1 µM,98%
O=C(Nc1c[nH]nc1C(=O)NC1CCNCC1)c1cc(F)cc(F)c1,PIK3CA M1043I,binding,competition with immobilised ligand,1 µM,100%
O=C(N[C@H]1CCCCC/C=C\C2C[C@@]2(C(=O)O)NC(=O)[C@@H]2C[C@@H](Oc3ccncc3)CN2C1=O)OC1CCCC1 (stereo partly shown),PIK3CA E542K,binding,competition with immobilised ligand,1 µM,96%
N[C@H]1CCN(c2nccc(-c3cnn4ncccc34)n2)C1,PIK3CA,binding,,1 µM,100%
COc1cnc(Nc2cccc(S(N)(=O)=O)c2)nc1N1CCN(c2ccccc2)C(=O)C1,PIK3CA C420R,binding,competition with immobilised ligand,1 µM,95%
O=C(NCCCN1CCOCC1)c1ccc(Nc2ncc(Cl)c(-c3ccc(Cl)s3)n2)cc1,PIK3CA C420R,binding,competition with immobilised ligand,1 µM,100%
CC(C)(O)c1cncc(-c2nc3ccc(F)cc3n2C2CC2)c1,PIK3CA M1043I,cell-free assay,competition with immobilised ligand,1 µM,100%
c1cncc(-c2cccc(Nc3nccc(NC4CCCCC4)n3)c2)c1,"Phosphatidylinositol 4,5-bisphosphate 3-kinase catalytic subunit alpha isoform (PIK3CA, Homo sapiens, UniProt P42336, H1047L)",binding,competition with immobilised ligand,10 µM,100%
C=CC(=O)N1CCC(C(=O)NCC(=O)N2CCN(c3nc(-c4cnc(N)nc4C(F)F)nc(N4CCOCC4)n3)CC2)CC1,PIK3CA H1047Y,binding,competition with immobilised ligand,1 µM,5.9%
O=C(NS(=O)(=O)c1ccc(NCC2CCOCC2)c([N+](=O)[O-])c1)c1ccc(N2CCN(Cc3ccc(C(F)(F)F)cc3-c3ccc(Cl)cc3)CC2)cc1Oc1cnc2[nH]ccc2c1,PIK3CA,cell-free assay,competition with immobilised ligand,1 µM,69%
CN(c1nccc(-c2cnn3ncccc23)n1)C1CC1,PIK3CA E542K,binding,,1 µM,56%
O=C(c1ccc(Nc2nccc(-c3cc4ccccc4s3)n2)cc1)N1CCC(N2CCCC2)CC1,"Phosphatidylinositol 4,5-bisphosphate 3-kinase catalytic subunit alpha isoform (PIK3CA, Homo sapiens, UniProt P42336, Q546K)",binding,competition with immobilised ligand,1 µM,100%
O=C(Nc1cnc(Oc2ccc(F)cc2)nc1)N1CCc2ncccc2[C@@H]1c1ccc(F)cc1,PIK3CA H1047Y,cell-free assay,competition with immobilised ligand,1 µM,100%
